Assay results reported in ChEMBL document CHEMBL4177752, “Discovery of Novel Schizocommunin Derivatives as Telomeric G-Quadruplex Ligands That Trigger Telomere Dysfunction and the Deoxyribonucleic Acid (DNA) Damage Response” (J Med Chem, 2018).
pIC50, pKd: −log10 of the molar value. Activity calls are given as the source filed them. The calls are words filed in the database; no cut-off is given here.

Tests used:
Quadruplex DNA [1] = test: Stabilization of F21T telomeric G-quadruplex DNA (unknown origin) assessed as change in melting temperature at 1 uM by FRET assay; format: nucleic-acid assay
Summary of the method: (§1)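 FRET melting: 0.2 µM F21T or F10T (FAM/TAMRA-labelled), with or without 1.0 µM ligand, in 10 mM Tris-HCl pH 7.4 with 60 mM KCl. Excitation 470 nm, emission 530 nm, read every 1 °C from 37–99 °C at 1 °C/min with a 30 s hold. ΔTm = Tm(DNA+ligand) − Tm(DNA).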

HL-60 = test: Antiproliferative activity against human HL60 cells after 48 hrs by MTT assay; format: functional, cell-based; conditions: HL-60, 48 h
Summary of the method: (§2)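 Cells seeded at 5.0×10^3 per well and exposed to a range of compound concentrations for 48 h. MTT (2.5 mg/mL solution) was then added for 4 h, formazan was dissolved in DMSO, and OD was read at 570 nm. HL-60 was grown in RPMI-1640 with 10% FBS, the other lines in DMEM with 10% FBS, at 37 °C and 5% CO2. Triplicates; IC50 taken from mean OD versus concentration curves.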

Quadruplex DNA [2] = test: Binding affinity to HTG21 telomeric G-quadruplex DNA (unknown origin) by SPR method; format: nucleic-acid assay
Summary of the method: (§3)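 SPR: biotinylated HTG21 or hairpin DNA (200 nM) was folded in 50 mM Tris-HCl pH 7.4 with 100 mM KCl and captured to about 1,000 RU on an NLC chip against a blank reference cell. Ligand at 0.625–40 µM was injected at 25 µL/min (400 s association, 300 s dissociation) at 25 °C. The chip was regenerated with 1 M KCl and blank sensorgrams were subtracted.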

[3] = Stabilization of F10T hairpin duplex DNA (unknown origin) assessed as change in melting temperature at 1 uM by FRET assay; summary of the method: as §1
[4] = Binding affinity to hairpin duplex DNA (unknown origin) at 40 uM by SPR method; summary of the method: as §3
SiHa = test: Antiproliferative activity against human SiHa cells after 48 hrs by MTT assay; format: functional, cell-based; summary of the method: as §2
HeLa = test: Antiproliferative activity against human HeLa cells after 48 hrs by MTT assay; format: functional, cell-based; summary of the method: as §2
U2OS = test: Antiproliferative activity against human U2OS cells after 48 hrs by MTT assay; format: functional, cell-based; summary of the method: as §2
A549 = test: Antiproliferative activity against human A549 cells after 48 hrs by MTT assay; format: functional, cell-based; conditions: A549, 48 h; summary of the method: as §2
Quadruplex DNA [5] = test: Stabilization of F21T telomeric G-quadruplex DNA (unknown origin) at 1 uM in presence of non-fluorescent duplex DNA ds26 by FRET assay; format: nucleic-acid assay
Summary of the method: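 Competition FRET: 0.2 µM F21T with 1 µM ligand, plus or minus unlabelled duplex ds26 at 3 µM (15-fold) or 10 µM (50-fold), in 10 mM Tris-HCl pH 7.4 with 60 mM KCl. Melting monitored at 470/530 nm over 37–99 °C.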

SMILES | ΔTm (Quadruplex DNA [1]) [°C] | pIC50 (HL-60) | pKd (Quadruplex DNA [2]) | ΔTm [3] [°C] | Activity [4] | pIC50 (HeLa) | pIC50 (U2OS) | pIC50 (A549) | pIC50 (SiHa) | Activity (Quadruplex DNA [5])
CCN(CC)CCCNc1cc2nc(/C=C3\C(=O)Nc4cc(N5CCN(C)CC5)ccc43)[nH]c(=O)c2cc1F | 20.6 | 5.27 | 5.13 | 0.2 | inactive | 5.00 | 5.12 | 5.64 | 5.55 | 
CN(C)CCCNc1c2ccccc2nc2c1[nH]c1ccccc12 | 11.6 |  |  | 5.2 |  |  |  |  |  | inactive
CN(C)CCCN(C)c1cc2c(cc1F)/C(=C/c1nc3cc(NCCN(C)C)c(F)cc3c(=O)[nH]1)C(=O)N2 | 20.1 | 5.25 | 4.85 | 0.3 | inactive | 4.65 | 5.04 | 4.91 | 5.12 | 
CN1CCN(c2cc3c(cc2F)/C(=C/c2nc4cc(NCCCn5ccnc5)c(F)cc4c(=O)[nH]2)C(=O)N3)CC1 | 11.5 | < 4.30 | 4.68 | 0.5 | inactive | < 4.30 | < 4.30 | < 4.30 | < 4.30 | 
CN1CCN(c2ccc3c(c2)NC(=O)/C3=C\c2nc3cc(NCCN4CCCC4)c(F)cc3c(=O)[nH]2)CC1 | 18.6 | 5.44 | < 4.40 | 0.2 | inactive | 4.76 | 5.19 | 5.39 | 4.96 | 
CCN(CC)CCCNc1cc2nc(/C=C3\C(=O)Nc4ccccc43)[nH]c(=O)c2cc1F | 10 | 5.12 | < 4.40 | 0.1 | inactive | < 4.30 | 4.90 | 5.07 | 4.63 | 
CN(C)CCCN(CCCN(C)C)c1cc2nc(/C=C3\C(=O)Nc4ccccc43)[nH]c(=O)c2cc1F | 12.6 | 4.79 | 4.64 | 0.2 | inactive | 4.31 | < 4.30 | < 4.30 | 5.00 | 
CN(C)CCCNc1cc2nc(/C=C3/C(=O)Nc4ccccc43)n(CCCN(C)C)c(=O)c2cc1F | 9.2 | 5.09 | < 4.40 | 0.1 | inactive | 4.57 | 4.55 | 4.74 | 4.52 | 
O=C1Nc2ccccc2/C1=C/c1nc2cc(NCCCN3CCOCC3)c(F)cc2c(=O)[nH]1 | 8.6 | < 4.30 | < 4.40 | 0.1 | inactive | < 4.30 | < 4.30 | < 4.30 | < 4.30 | 
CN1CCN(c2cc3c(cc2F)/C(=C/c2nc4cc(NCCCN5CCCC5)c(F)cc4c(=O)[nH]2)C(=O)N3)CC1 | 23.6 | 5.54 | 5.10 | 0.3 | inactive | 5.05 | 4.79 | 4.60 | 5.03 | 
O=C1Nc2cc(N3CCOCC3)c(F)cc2/C1=C/c1nc2cc(NCCCN3CCOCC3)c(F)cc2c(=O)[nH]1 | 5.2 | < 4.30 | < 4.40 | 0.2 | inactive | < 4.30 | < 4.30 | < 4.30 | < 4.30 | 
O=C1Nc2cc(N3CCOCC3)c(F)cc2/C1=C/c1nc2cc(NCCCN3CCCC3)c(F)cc2c(=O)[nH]1 | 8.4 | 5.42 | < 4.40 | 0.3 | inactive | < 4.30 | < 4.30 | < 4.30 | 4.37 | 
CN(C)CCNc1cc2nc(/C=C3\C(=O)Nc4cc(N5CCN(C)CC5)ccc43)[nH]c(=O)c2cc1F | 18 | 5.11 | < 4.40 | 0.2 | inactive | 4.80 | 5.20 | 5.66 | 5.47 | 
CCN(CC)CCCN1C(=O)/C(=C\c2nc3cc(N4CCN(C)CC4)c(F)cc3c(=O)[nH]2)c2ccccc21 | 5.8 | 4.88 | < 4.40 | 0.3 | inactive | < 4.30 | < 4.30 | < 4.30 | < 4.30 | 

Further molecules by rising pIC50 (HL-60), results first:

ΔTm (Quadruplex DNA [1]) [°C] | pIC50 (HL-60) | pKd (Quadruplex DNA [2]) | ΔTm [3] [°C] | Activity [4] | pIC50 (HeLa) | pIC50 (U2OS) | pIC50 (A549) | SMILES | pIC50 (SiHa) | Activity (Quadruplex DNA [5])
12.2 | 4.91 | < 4.40 | 0.1 | inactive | < 4.30 | < 4.30 | < 4.30 | CN1CCN(c2cc3c(cc2F)/C(=C/c2nc4cc(N5CCN(C)CC5)c(F)cc4c(=O)[nH]2)C(=O)N3)CC1 | < 4.30 | 
18.2 | 5.19 | 4.74 | 0.3 | inactive | 5.15 | 5.08 | 4.84 | CN(C)CCCNc1cc2nc(/C=C3\C(=O)Nc4cc(N(C)CCCN(C)C)c(F)cc43)[nH]c(=O)c2cc1F | 5.54 | 
25.3 | 5.24 | 5.31 | 0.1 | inactive | 5.02 | 4.99 | 5.21 | CCN(CC)CCCNc1cc2nc(/C=C3\C(=O)Nc4cc(N5CCN(C)CC5)c(F)cc43)[nH]c(=O)c2cc1F | 5.10 | 
16.5 | 5.37 | < 4.40 | 0.1 | inactive | 4.31 | 4.85 | 4.72 | CN(C)CCCNc1ccc2c(=O)[nH]c(/C=C3\C(=O)Nc4cc(N5CCN(C)CC5)ccc43)nc2c1 | 4.94 | 
9 | 5.38 | < 4.40 | 0.1 | inactive | 4.46 | 4.49 | < 4.30 | CCN(CC)CCCNc1cc2nc(/C=C3\C(=O)Nc4cc(N5CCOCC5)c(F)cc43)[nH]c(=O)c2cc1F | 4.36 | 
11.9 | 5.47 | < 4.40 | 0.1 | inactive | 4.52 | < 4.30 | < 4.30 | CN(C)CCCNc1cc2nc(/C=C3\C(=O)Nc4cc(N5CCOCC5)c(F)cc43)[nH]c(=O)c2cc1F | < 4.30 | 
19.8 | 5.48 | 5.02 | 0.1 | inactive | 5.06 | 4.90 | 5.01 | CN1CCN(CCCNc2cc3nc(/C=C4\C(=O)Nc5cc(N6CCN(C)CC6)c(F)cc54)[nH]c(=O)c3cc2F)CC1 | 5.55 | 
11.8 | 5.49 | < 4.40 | 0.2 | inactive | 4.87 | 4.73 | 4.83 | CN(C)CCCNc1cc2nc(/C=C3\C(=O)Nc4ccccc43)[nH]c(=O)c2cc1F | 4.77 | 
15.6 | 5.49 | < 4.40 | 0.2 | inactive | 4.89 | 5.03 | 4.98 | CN(C)CCCN(C)c1cc2c(cc1F)/C(=C/c1nc3cc(N4CCN(C)CC4)c(F)cc3c(=O)[nH]1)C(=O)N2 | 5.46 | 
18.7 | 5.55 | < 4.40 | 0.2 | inactive | 4.69 | 5.44 | 5.74 | CN1CCN(c2ccc3c(c2)NC(=O)/C3=C\c2nc3cc(NCCN4CCCCC4)c(F)cc3c(=O)[nH]2)CC1 | 5.27 | 
22.7 | 5.57 | 4.68 | 0.1 | inactive | 4.98 | 5.15 | 5.25 | CN1CCN(c2cc3c(cc2F)/C(=C/c2nc4cc(NCCN5CCCC5)c(F)cc4c(=O)[nH]2)C(=O)N3)CC1 | 5.03 | 
23.1 | 5.77 | 4.66 | 0.3 | inactive | 5.05 | 5.09 | 5.21 | CCN(CC)CCNc1cc2nc(/C=C3\C(=O)Nc4cc(N5CCN(C)CC5)c(F)cc43)[nH]c(=O)c2cc1F | 4.91 | 
